The results in this text go back to ChEMBL document CHEMBL2046280, “Discovery of the novel potent and selective FLT3 inhibitor 1-{5-[7-(3- morpholinopropoxy)quinazolin-4-ylthio]-[1,3,4]thiadiazol-2-yl}-3-p-tolylurea and its anti-acute myeloid leukemia (AML) activities in vitro and in vivo” (J Med Chem, 2012).

The target in data set [1] is Serine/threonine-protein kinase pim-1 (Homo sapiens, UniProt P11309). Briefly: Inhibition of human Pim1.
The nature of data set [2]: Cmax in Sprague-Dawley rat at 40 mg/kg, ip. The settings on record: in vivo. It is filed as ADME, organism-based. On the set-up: dose 40 mg/kg, route intraperitoneal. A digest of the protocol: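 Male Sprague−Dawley rats (200−250 g), n = 3, fasted overnight, with a femoral-vein catheter for blood sampling. Single 40 mg/kg ip dose; plasma drug levels measured by LC-MS/MS.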

The test system of the next data set is MDA-MB-231. Briefly: Cytotoxicity against human MDA-MB-231 cells after 72 hrs by MTT assay. The settings on record: MDA-MB-231, 72 h. (In general: Tetrazolium dyes change colour on reduction, which living cells bring about.)
The target of data set [3] is Tyrosine-protein kinase JAK3 (Homo sapiens, UniProt P52333). Briefly: Inhibition of human JAK3.
Chain of Tyrosine-protein kinase JAK3 (P52333 whole entry): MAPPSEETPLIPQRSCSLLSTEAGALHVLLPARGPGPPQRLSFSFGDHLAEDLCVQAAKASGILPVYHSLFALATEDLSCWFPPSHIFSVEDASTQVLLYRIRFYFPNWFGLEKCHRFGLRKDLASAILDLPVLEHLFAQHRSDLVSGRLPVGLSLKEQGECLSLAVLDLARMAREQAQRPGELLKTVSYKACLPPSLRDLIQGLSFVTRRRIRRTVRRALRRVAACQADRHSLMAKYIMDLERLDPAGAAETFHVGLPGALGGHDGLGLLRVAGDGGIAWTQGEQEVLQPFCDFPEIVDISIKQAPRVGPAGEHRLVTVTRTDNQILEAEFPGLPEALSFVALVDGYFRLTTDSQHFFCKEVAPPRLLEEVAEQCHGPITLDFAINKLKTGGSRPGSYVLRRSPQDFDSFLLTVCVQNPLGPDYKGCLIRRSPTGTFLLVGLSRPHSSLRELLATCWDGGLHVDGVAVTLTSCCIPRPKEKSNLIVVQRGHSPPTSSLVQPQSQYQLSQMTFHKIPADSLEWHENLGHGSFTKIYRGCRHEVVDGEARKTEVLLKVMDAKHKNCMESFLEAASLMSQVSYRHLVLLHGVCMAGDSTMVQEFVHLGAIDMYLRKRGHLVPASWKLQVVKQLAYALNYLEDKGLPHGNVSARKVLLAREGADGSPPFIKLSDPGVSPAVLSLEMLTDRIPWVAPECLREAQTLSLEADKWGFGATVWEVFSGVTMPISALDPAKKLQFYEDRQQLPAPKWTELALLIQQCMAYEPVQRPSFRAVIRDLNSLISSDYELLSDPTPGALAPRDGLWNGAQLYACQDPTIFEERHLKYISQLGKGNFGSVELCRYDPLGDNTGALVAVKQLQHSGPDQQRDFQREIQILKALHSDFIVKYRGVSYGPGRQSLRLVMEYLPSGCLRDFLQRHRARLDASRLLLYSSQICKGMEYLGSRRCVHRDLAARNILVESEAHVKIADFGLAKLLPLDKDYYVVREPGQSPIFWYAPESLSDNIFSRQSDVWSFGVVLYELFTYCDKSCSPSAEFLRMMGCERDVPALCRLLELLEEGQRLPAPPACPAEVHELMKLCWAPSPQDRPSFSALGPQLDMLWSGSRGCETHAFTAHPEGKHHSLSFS
The target of data set [4] is RAF proto-oncogene serine/threonine-protein kinase (Homo sapiens, UniProt P04049). Briefly: Inhibition of human c-Raf.
Chain of RAF proto-oncogene serine/threonine-protein kinase (P04049 whole entry): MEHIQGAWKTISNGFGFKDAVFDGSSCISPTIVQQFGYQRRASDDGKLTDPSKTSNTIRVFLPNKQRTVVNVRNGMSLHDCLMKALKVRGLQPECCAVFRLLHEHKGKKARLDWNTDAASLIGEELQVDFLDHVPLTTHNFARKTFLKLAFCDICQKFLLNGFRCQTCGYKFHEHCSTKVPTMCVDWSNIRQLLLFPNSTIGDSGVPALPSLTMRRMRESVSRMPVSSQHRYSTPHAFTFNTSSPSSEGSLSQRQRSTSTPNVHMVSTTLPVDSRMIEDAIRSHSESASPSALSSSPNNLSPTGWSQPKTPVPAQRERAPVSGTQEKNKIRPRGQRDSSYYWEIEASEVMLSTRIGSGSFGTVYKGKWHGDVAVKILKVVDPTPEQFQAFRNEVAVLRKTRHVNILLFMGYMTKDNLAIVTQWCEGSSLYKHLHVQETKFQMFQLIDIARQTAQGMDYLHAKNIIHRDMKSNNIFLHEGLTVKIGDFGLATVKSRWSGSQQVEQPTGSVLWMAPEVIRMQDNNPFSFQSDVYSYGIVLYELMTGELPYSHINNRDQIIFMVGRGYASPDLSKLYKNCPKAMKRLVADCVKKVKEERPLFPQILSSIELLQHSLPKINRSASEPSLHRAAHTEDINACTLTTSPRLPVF
Another data set has as its system KARPAS-299. Briefly: Cytotoxicity against human KARPAS299 cells after 72 hrs by MTT assay. Particulars: KARPAS-299, 72 h.
Data set [5] can be described thus: Cytotoxicity against human HCC827 cells after 72 hrs by MTT assay. Particulars: HCC827, 72 h.
Data set [6] concerns the target Platelet-derived growth factor receptor alpha (Homo sapiens, UniProt P16234). The data set can be described thus: Inhibition of human PDGFRalpha.
For the next data set, the system named is A549. Briefly: Cytotoxicity against human A549 cells after 72 hrs by MTT assay. Particulars: A549, 72 h.
A further data set deals with BT-474. Briefly: Cytotoxicity against human BT474 cells after 72 hrs by MTT assay. The settings on record: BT-474, 72 h.
Data set [7] deals with MV4-11. The data set can be described thus: Antitumor activity against human MV4-11 cells xenografted in NOD-SCID mouse assessed as increase in apoptotic cells at 20 mg/kg, ip administered qd for 21 days measured after 2 to 3 days of last dose by TUNEL analysis. Type of data set: functional, organism-based. On the set-up: dose 20 mg/kg. Particulars: TDE = time-dependent effect. The method, boiled down:
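NOD-SCID mice bearing MV4-11 tumours received 20 mg/kg/d ip and were sacrificed at set times after dosing. Tumours were formalin-fixed and paraffin-embedded, and 4−8 μm sections were cut. Proliferation by Ki67 immunostaining, apoptosis by TUNEL staining, tissue by hematoxylin staining; light-microscope imaging.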
A general note: In xenograft studies the graft and the host belong to different species.

Data set [8] can be described thus: Cytotoxicity against human H820 cells after 72 hrs by MTT assay. The settings on record: NCI-H820, 72 h.
For another data set, the system named is NCI-H2228. The data set can be described thus: Cytotoxicity against human NCI-H2228 cells after 72 hrs by MTT assay. Particulars: NCI-H2228, 72 h.
In data set [9] the test system is MV4-11. Briefly: Antitumor activity against human MV4-11 cells xenografted in NOD-SCID mouse assessed as tumor growth inhibition at 100 mg/kg, ip once daily for 21 days measured every 3 days relative to control. Particulars: MV4-11, ip, route intraperitoneal, read-out: GI. Type of data set: functional. The method, boiled down:
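Female NOD-SCID mice, 6−7 weeks old, received 100 μL of MV4-11 cells (1 × 10⁸/mL in serum-free medium) s.c. in the hind flank. At 300−500 mm³ tumours, mice were randomized (6 per group). Drug was dissolved in 25% (v/v) PEG400 plus 5% DMSO and given ip once daily at 5 mL/kg. Calipers every 3 days; volume = a × b²/2.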

For data set [10], the target named is T1, Receptor-type tyrosine-protein kinase FLT3 (Homo sapiens, UniProt P36888).
T1 sequence (P36888 whole entry): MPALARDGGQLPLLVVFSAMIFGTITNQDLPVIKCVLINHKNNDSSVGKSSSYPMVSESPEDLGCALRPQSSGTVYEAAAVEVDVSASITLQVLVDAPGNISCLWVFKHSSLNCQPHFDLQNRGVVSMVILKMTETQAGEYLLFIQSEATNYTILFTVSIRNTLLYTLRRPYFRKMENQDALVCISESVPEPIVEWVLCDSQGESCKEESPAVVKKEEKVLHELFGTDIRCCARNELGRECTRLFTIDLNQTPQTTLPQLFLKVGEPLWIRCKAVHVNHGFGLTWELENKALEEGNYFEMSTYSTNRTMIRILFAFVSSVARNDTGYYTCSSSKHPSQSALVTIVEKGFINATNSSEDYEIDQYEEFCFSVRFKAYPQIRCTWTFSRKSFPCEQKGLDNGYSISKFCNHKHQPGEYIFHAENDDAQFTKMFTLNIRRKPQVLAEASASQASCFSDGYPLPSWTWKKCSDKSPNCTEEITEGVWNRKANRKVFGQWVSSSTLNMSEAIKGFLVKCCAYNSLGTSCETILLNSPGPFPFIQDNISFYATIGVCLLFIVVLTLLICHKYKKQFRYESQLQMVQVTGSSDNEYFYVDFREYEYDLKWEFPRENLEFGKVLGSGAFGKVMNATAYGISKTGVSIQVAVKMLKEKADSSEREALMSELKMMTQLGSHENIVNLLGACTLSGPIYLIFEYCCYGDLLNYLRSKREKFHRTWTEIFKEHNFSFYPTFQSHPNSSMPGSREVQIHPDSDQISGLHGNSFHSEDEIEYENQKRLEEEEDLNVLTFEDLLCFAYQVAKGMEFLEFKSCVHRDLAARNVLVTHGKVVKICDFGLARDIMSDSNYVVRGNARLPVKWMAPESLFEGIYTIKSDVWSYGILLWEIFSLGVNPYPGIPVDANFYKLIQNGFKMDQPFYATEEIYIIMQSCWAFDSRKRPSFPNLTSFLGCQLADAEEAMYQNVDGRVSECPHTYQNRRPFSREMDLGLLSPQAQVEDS
Briefly: Inhibition of human FLT3. The method, boiled down:
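Human FLT3 kinase assayed across a dose−response series at 200 μM ATP.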

In data set [11] the target is Vascular endothelial growth factor receptor 3 (Homo sapiens, UniProt P35916). The data set can be described thus: Inhibition of human FLT4.
Chain of Vascular endothelial growth factor receptor 3 (P35916 whole entry): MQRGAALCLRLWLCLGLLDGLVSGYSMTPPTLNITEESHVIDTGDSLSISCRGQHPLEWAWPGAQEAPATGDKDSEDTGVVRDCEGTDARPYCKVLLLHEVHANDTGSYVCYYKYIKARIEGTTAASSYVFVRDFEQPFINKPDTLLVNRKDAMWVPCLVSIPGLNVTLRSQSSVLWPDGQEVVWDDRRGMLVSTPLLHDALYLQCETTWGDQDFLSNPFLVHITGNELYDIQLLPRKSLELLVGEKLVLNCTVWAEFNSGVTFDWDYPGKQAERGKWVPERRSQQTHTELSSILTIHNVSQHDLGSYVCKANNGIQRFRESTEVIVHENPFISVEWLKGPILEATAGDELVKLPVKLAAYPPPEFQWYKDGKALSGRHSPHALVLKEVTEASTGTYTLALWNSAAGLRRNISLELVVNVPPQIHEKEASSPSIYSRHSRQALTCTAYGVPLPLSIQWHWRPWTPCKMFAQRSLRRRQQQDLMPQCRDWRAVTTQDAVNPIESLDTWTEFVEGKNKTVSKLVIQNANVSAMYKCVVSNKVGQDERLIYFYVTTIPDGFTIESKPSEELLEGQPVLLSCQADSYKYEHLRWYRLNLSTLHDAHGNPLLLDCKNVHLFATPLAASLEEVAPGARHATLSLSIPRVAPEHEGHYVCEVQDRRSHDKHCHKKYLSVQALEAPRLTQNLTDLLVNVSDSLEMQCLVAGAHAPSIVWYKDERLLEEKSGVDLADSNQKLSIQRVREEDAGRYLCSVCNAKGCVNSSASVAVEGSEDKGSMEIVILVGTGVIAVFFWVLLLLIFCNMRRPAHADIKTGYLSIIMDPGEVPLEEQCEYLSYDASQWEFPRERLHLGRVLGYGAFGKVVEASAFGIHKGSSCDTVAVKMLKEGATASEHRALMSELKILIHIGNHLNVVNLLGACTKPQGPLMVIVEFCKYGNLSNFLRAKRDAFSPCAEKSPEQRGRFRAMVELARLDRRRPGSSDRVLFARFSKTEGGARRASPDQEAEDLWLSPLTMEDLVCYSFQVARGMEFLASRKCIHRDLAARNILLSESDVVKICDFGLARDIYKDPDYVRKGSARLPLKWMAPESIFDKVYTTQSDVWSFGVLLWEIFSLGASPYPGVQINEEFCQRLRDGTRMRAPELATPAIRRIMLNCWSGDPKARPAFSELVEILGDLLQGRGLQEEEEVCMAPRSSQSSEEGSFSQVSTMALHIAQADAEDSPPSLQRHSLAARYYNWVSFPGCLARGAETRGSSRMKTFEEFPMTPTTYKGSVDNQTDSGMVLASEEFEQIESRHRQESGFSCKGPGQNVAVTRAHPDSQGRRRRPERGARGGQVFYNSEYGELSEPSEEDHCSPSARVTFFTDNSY
Data set [12] has as its target Hepatocyte growth factor receptor (Homo sapiens, UniProt P08581). The data set can be described thus: Inhibition of human Met.
The test system of the next data set is A-431. Briefly: Cytotoxicity against human A431 cells after 72 hrs by MTT assay. Particulars: A-431, 72 h.

Chain of Serine/threonine-protein kinase pim-1 (P11309 whole entry): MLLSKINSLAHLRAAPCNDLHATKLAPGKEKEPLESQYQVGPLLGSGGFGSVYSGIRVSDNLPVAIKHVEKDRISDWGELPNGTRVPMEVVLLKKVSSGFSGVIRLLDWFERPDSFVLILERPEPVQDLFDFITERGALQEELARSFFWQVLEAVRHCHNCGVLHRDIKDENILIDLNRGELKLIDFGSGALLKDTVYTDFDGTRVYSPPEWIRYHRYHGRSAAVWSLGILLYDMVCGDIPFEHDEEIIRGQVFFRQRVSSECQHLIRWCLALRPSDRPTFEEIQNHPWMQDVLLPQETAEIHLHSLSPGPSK
Chain of Platelet-derived growth factor receptor alpha (P16234 whole entry): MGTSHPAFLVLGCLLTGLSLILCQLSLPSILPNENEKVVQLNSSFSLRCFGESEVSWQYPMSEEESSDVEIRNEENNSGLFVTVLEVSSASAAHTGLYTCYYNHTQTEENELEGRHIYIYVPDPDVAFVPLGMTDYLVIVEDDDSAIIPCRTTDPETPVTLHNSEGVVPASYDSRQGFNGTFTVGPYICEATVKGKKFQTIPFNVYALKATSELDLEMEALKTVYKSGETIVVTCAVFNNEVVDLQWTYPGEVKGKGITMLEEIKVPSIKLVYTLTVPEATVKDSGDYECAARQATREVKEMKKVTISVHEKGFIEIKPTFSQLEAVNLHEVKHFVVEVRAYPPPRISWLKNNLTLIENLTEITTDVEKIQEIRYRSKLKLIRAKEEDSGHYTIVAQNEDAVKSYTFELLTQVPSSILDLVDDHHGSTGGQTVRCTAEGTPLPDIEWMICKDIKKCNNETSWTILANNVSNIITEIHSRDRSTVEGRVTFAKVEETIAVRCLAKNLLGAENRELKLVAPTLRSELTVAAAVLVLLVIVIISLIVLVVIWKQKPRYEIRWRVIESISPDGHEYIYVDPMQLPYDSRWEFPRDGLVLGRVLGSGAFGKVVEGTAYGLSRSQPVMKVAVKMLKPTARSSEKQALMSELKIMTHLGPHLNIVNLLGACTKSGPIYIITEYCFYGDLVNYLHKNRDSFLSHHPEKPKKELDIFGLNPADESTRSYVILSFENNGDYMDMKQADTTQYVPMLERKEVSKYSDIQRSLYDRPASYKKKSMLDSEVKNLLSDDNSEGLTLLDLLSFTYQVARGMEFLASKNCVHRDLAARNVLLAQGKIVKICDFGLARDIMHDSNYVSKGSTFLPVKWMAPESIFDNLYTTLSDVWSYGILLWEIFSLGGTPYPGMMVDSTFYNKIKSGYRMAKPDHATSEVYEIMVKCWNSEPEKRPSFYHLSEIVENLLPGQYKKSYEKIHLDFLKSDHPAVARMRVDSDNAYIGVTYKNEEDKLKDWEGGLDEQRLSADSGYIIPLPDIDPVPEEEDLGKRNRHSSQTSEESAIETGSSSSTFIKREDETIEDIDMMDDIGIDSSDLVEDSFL

Regarding `Cc1ccc(NC(=O)Nc2nnc(Sc3ncnc4cc(OCCCN5CCOCC5)ccc34)s2)cc1`, the half-maximal inhibitory concentration (IC50) (commonly the concentration that inhibits the measured activity by half) in data set [1] was more than 10 µM; in the data set with MDA-MB-231, more than 20 µM; in data set [3], more than 10 µM; in [4], more than 10 µM; in the data set on KARPAS-299, more than 20 µM; in data set [5] it was 12.5 µM. Besides, the IC50 is more than 10 µM in [6]; more than 20 µM with A549; more than 20 µM in the data set on BT-474; more than 20 µM in data set [8]; more than 20 µM in the data set on NCI-H2228; 0.01 µM in data set [10]. The IC50 in data set [11] was 3.7 µM; in [12], more than 10 µM; in the data set on A-431, 8.91 µM. Moreover, the Cmax (as a rule, the peak of the concentration-time curve) in [2] amounted to 5310 ng/mL. The Activity result with MV4-11 [7] was “tde”. Moreover, the inhibition in vivo at 100 mg/kg in the data set with MV4-11 [9] came out at 115%.
